# Key:
# Assay type in all cases: functional
# Conditions in all cases: 96 h
# Plutella xylostella [1] = assay: Larvicidal activity against second-instar larvae of Plutella xylostella (diamondback moth) infected in compound-treated cabbage leaves assessed as mortality at 200 mg/l measured after 4 days
# Method in brief: (§1)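 Test solutions at the different concentrations were made by dissolving compounds in DMF and adding distilled water.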
# Mythimna separata [2] = assay: Larvicidal activity against fourth instar larvae of Mythimna separata (Oriental armyworm) infected compound-treated corn leaves assessed as mortality at 50 mg/l measured after 4 days
# Method in brief: (§2)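 Petri dishes each infested with 10 fourth-instar larvae; percentage mortality scored 4 days after treatment. Three replicates per treatment, with the reported value the mean of the three.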
# Mythimna separata [3] = assay: Larvicidal activity against fourth instar larvae of Mythimna separata (Oriental armyworm) infected compound-treated corn leaves assessed as mortality at 100 mg/l measured after 4 days; method in brief: as §2
# Mythimna separata [4] = assay: Larvicidal activity against fourth instar larvae ofMythimna separata (Oriental armyworm) infected compound-treated corn leaves assessed as mortality at 200 mg/l measured after 4 days; method in brief: as §2
# Plutella xylostella [5] = assay: Larvicidal activity against second-instar larvae of Plutella xylostella (diamondback moth) infected in compound-treated cabbage leaves assessed as mortality at 20 mg/l measured after 4 days; method in brief: as §1
# Mythimna separata [6] = assay: Larvicidal activity against fourth instar larvae of Mythimna separata (Oriental armyworm) infected compound-treated corn leaves assessed as mortality at 10 mg/l measured after 4 days; method in brief: as §2
# Plutella xylostella [7] = assay: Larvicidal activity against second-instar larvae of Plutella xylostella (diamondback moth) infected in compound-treated cabbage leaves assessed as mortality at 5 mg/l measured after 4 days; method in brief: as §1
# Plutella xylostella [8] = assay: Larvicidal activity against second-instar larvae of Plutella xylostella (diamondback moth) infected in compound-treated cabbage leaves assessed as mortality at 2 mg/l measured after 4 days; method in brief: as §1
# Mythimna separata [9] = assay: Larvicidal activity against fourth instar larvae of Mythimna separata (Oriental armyworm) infected compound-treated corn leaves assessed as mortality at 5 mg/l measured after 4 days; method in brief: as §2
# Mythimna separata [10] = assay: Larvicidal activity against fourth instar larvae of Mythimna separata (Oriental armyworm) infected compound-treated corn leaves assessed as mortality at 20 mg/l measured after 4 days; method in brief: as §2
# Mythimna separata [11] = assay: Larvicidal activity against fourth instar larvae of Mythimna separata (Oriental armyworm) infected compound-treated corn leaves assessed as mortality at 1 mg/l measured after 4 days; method in brief: as §2
# Mythimna separata [12] = assay: Larvicidal activity against fourth instar larvae of Mythimna separata (Oriental armyworm) infected compound-treated corn leaves assessed as mortality at 2.5 mg/l measured after 4 days; method in brief: as §2
SMILES,mortality at 200 µg/mL (Plutella xylostella [1]),mortality at 50 µg/mL (Mythimna separata [2]),mortality at 100 µg/mL (Mythimna separata [3]),mortality at 200 µg/mL (Mythimna separata [4]),other results
O=C(NC(=O)c1c(F)cccc1F)Nc1ccc(S(=O)(=O)OCCF)cc1,20%,0%,100%,100%,
O=C(NC(=O)c1c(F)cccc1F)Nc1ccc(S(=O)(=O)OCCCl)cc1,30%,40%,100%,100%,
O=C(NC(=O)c1c(F)cccc1F)Nc1ccc(S(=O)(=O)OC(C(F)(F)F)C(F)(F)F)cc1,60%,,,0%,mortality at 20 µg/mL (Plutella xylostella [5]): 20%
O=C(NC(=O)c1c(F)cccc1F)Nc1ccc(S(=O)(=O)OCCCCCl)cc1,20%,20%,100%,100%,
CCCCCOS(=O)(=O)c1ccc(NC(=O)NC(=O)c2c(F)cccc2F)cc1,30%,60%,100%,100%,mortality at 10 µg/mL (Mythimna separata [6]): 95%
CC(C)(C)NC(=O)c1ccc(NC(=O)NC(=O)c2c(F)cccc2F)cc1,0%,50%,100%,100%,
CC(C)N(C(=O)c1ccc(NC(=O)NC(=O)c2c(F)cccc2F)cc1)C(C)C,,,,0%,mortality at 20 µg/mL (Plutella xylostella [5]): 100%
CN(C(=O)c1ccc(NC(=O)NC(=O)c2c(F)cccc2F)cc1)c1ccc(Cl)cc1,0%,,,0%,
O=C(NC(=O)c1c(F)cccc1F)Nc1ccc(C(=O)Nc2ccc(Cl)cc2)cc1,0%,,,0%,
CCCCNC(=O)c1ccc(NC(=O)NC(=O)c2c(F)cccc2F)cc1,0%,,,0%,
O=C(NC(=O)c1c(F)cccc1F)Nc1ccc(C(=O)N2CCOCC2)cc1,0%,,,0%,
CC(C)(C)c1ccc(CNC(=O)c2ccc(NC(=O)NC(=O)c3c(F)cccc3F)cc2)cc1,0%,,,0%,
O=C(NC(=O)c1c(F)cccc1F)Nc1ccc(S(=O)(=O)Oc2ccc(Cl)cc2)cc1,0%,,,0%,
CC1CCC(C(C)C)C(OS(=O)(=O)c2ccc(NC(=O)NC(=O)c3c(F)cccc3F)cc2)C1 (stereo not drawn),0%,,,0%,
O=C(NC(=O)c1c(F)cccc1F)Nc1ccc(S(=O)(=O)OCC(F)(F)F)cc1,100%,100%,100%,100%,mortality at 10 µg/mL (Mythimna separata [6]): 100%; mortality at 5 µg/mL (Plutella xylostella [7]): 90%; mortality at 2 µg/mL (Plutella xylostella [8]): 40%; mortality at 5 µg/mL (Mythimna separata [9]): 60%; mortality at 20 µg/mL (Plutella xylostella [5]): 100%; mortality at 20 µg/mL (Mythimna separata [10]): 100%
O=C(NC(=O)c1c(F)cccc1F)Nc1ccc(CO/N=C(/c2ccc(Cl)cc2)C2CC2)cc1 [FLUCYCLOXURON],,,,,mortality at 1 µg/mL (Mythimna separata [11]): 10%; mortality at 5 µg/mL (Mythimna separata [9]): 90%; mortality at 2.5 µg/mL (Mythimna separata [12]): 50%
